# Active and inactive are the calls of the source. No cut-off for these calls is given here.
# Columns and labels:
# [1] = biological target: 5'-AMP-activated protein kinase catalytic subunit alpha-2 (Homo sapiens, UniProt P54646); experiment: Inhibition of AMPKalpha2 in human HeLa cells lysate pre incubated for 15 mins followed by ADP acyl phosphate probe addition and measured after 10 mins by LC-MS/MS analysis; assay type: subcellular
# Method in brief: (§1)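 HeLa cell lysates (5 mg/mL total protein) were preincubated with inhibitor at 0, 0.8, 2, 10 or 50 μM for 15 min. ATP or ADP acylphosphate probe was then added (5 μM final) for 10 min, and reactions were stopped with urea. Up to four fragment ions per kinase probe-peptide were quantified by targeted MS. % inhibition was taken relative to untreated lysate. Run in duplicate.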
# [2] = biological target: Eukaryotic elongation factor 2 kinase (Homo sapiens, UniProt O00418); experiment: Inhibition of EEF2K in human HeLa cells lysate pre incubated for 15 mins followed by ATP acyl phosphate probe addition and measured after 10 mins by LC-MS/MS analysis; assay type: subcellular
# [3] = biological target: Ribosomal protein S6 kinase alpha-3 (Homo sapiens, UniProt P51812); experiment: Inhibition of RSK2 domain 2 in human HeLa cells lysate at 50 uM pre incubated for 15 mins followed by ATP acyl phosphate probe addition and measured after 10 mins by LC-MS/MS analysis relative to control; assay type: subcellular; settings: time 25.0 min
# [4] = Inhibition of HGK/MINK/TNIK in human HeLa cells lysate pre incubated for 15 mins followed by ATP acyl phosphate probe addition and measured after 10 mins by LC-MS/MS analysis; assay type: subcellular
# [5] = Inhibition of KHS1/2 in human HeLa cells lysate pre incubated for 15 mins followed by ATP acyl phosphate probe addition and measured after 10 mins by LC-MS/MS analysis; assay type: subcellular
# [6] = biological target: T1, Serine/threonine-protein kinase Chk1 (Homo sapiens) (UniProt O14757); experiment: Inhibition of CHK1 K2 site in human HeLa cells lysate at 2 uM pre incubated for 15 mins followed by ATP acyl phosphate probe addition and measured after 10 mins by LC-MS/MS analysis relative to control; assay type: subcellular; settings: time 25.0 min
# T1 sequence (whole entry): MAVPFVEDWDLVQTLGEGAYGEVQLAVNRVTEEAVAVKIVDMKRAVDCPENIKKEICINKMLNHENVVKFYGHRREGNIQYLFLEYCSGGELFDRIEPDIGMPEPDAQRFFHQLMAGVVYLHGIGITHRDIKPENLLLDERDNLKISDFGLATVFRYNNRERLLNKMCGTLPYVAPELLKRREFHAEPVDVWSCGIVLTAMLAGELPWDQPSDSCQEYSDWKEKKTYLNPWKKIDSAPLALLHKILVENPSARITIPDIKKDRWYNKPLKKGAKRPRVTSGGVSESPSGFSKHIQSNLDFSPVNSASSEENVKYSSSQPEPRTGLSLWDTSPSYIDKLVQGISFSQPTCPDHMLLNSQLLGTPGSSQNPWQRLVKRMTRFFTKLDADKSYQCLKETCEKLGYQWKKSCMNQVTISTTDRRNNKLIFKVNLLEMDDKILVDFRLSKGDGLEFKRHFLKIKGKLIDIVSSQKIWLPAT
# Method in brief: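 KiNativ profiling in HeLa lysate (5 mg/mL total protein). Lysate incubated 15 min with inhibitor at 50, 10, 2, 0.8 or 0 μM. ATP or ADP acylphosphate probe then added (5 μM final) and reacted 10 min. Reaction stopped with urea and analysed by targeted MS, using up to four fragment ions per kinase peptide-probe conjugate. % inhibition taken against untreated lysate. Run in duplicate.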
# [7] = biological target: Mitogen-activated protein kinase 7 (Mus musculus) (UniProt Q9WVS8); experiment: Inhibition of BMK1 in pml null mouse MEF cells assessed as increase in p21 protein expression at 5 uM incubated for 16 hrs by Western blot analysis; assay type: cell-based
# Method in brief: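 Pml+/+ or Pml−/− MEFs treated ±5 μM inhibitor for 16 h. Lysates western blotted for p21, quantified by densitometry and normalized to GAPDH, relative to untreated Pml+/+ MEF set as 1. n = 3, ±SEM.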
# [8] = biological target: Ribosomal protein S6 kinase alpha-5 (Homo sapiens, UniProt O75582); experiment: Inhibition of MSK1 domain 1 K1 site in human HeLa cells lysate at 10 uM pre incubated for 15 mins followed by ADP acyl phosphate probe addition and measured after 10 mins by LC-MS/MS analysis relative to control; assay type: subcellular; settings: time 25.0 min
# [9] = biological target: Rho-associated protein kinase (Homo sapiens, UniProt O75116+Q13464); experiment: Inhibition of ROCK1/2 in human HeLa cells lysate at 50 uM pre incubated for 15 mins followed by ATP acyl phosphate probe addition and measured after 10 mins by LC-MS/MS analysis relative to control; assay type: subcellular; settings: time 25.0 min
# [10] = Inhibition of HGK/MINK/TNIK in human HeLa cells lysate at 2 uM pre incubated for 15 mins followed by ATP acyl phosphate probe addition and measured after 10 mins by LC-MS/MS analysis relative to control; settings: 25 min, condition cancer
# [11] = Inhibition of MAP3K5/MAP3K6/MAP3K15 in human HeLa cells lysate at 2 uM pre incubated for 15 mins followed by ATP acyl phosphate probe addition and measured after 10 mins by LC-MS/MS analysis relative to control; settings: 25 min, condition cancer
# [12] = Inhibition of HGK/MINK/TNIK in human HeLa cells lysate at 2 uM pre incubated for 15 mins followed by ADP acyl phosphate probe addition and measured after 10 mins by LC-MS/MS analysis relative to control; settings: 25 min, condition cancer
# [13] = biological target: AMPK alpha1/alpha2 (Homo sapiens, UniProt P54646+Q13131); experiment: Inhibition of AMPKalpha1/2 in human HeLa cells lysate at 50 uM pre incubated for 15 mins followed by ATP acyl phosphate probe addition and measured after 10 mins by LC-MS/MS analysis relative to control; assay type: subcellular; settings: time 25.0 min; method in brief: as §1
# [14] = biological target: 5'-AMP-activated protein kinase catalytic subunit alpha-1 (Homo sapiens, UniProt Q13131); experiment: Inhibition of AMPKalpha1 in human HeLa cells lysate at 50 uM pre incubated for 15 mins followed by ADP acyl phosphate probe addition and measured after 10 mins by LC-MS/MS analysis relative to control; assay type: subcellular; settings: time 25.0 min; method in brief: as §1
# [15] = biological target: T2, EKC/KEOPS complex subunit TP53RK (Homo sapiens) (UniProt Q96S44); experiment: Inhibition of PRPK in human HeLa cells lysate at 50 uM pre incubated for 15 mins followed by ADP acyl phosphate probe addition and measured after 10 mins by LC-MS/MS analysis relative to control; assay type: subcellular; settings: time 25.0 min
# T2 sequence (whole entry): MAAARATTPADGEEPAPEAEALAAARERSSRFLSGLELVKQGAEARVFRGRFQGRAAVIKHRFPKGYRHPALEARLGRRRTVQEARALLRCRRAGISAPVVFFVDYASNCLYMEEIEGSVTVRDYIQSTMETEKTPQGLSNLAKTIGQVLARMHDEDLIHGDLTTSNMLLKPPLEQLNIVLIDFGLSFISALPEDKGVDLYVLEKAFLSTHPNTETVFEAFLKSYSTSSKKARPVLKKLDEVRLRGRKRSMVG
# [16] = Plasma concentration in C57Bl/6 mouse at 50 mg/kg, ip administered for 8 day and measured 8 hr post last dose by LC-MS/MS analysis; assay type: ADME, organism-based
# [17] = biological target: Serine/threonine-protein kinase PLK1 (Homo sapiens, UniProt P53350); experiment: Inhibition of PLK1 K1 site in human HeLa cells lysate pre incubated for 15 mins followed by ATP acyl phosphate probe addition and measured after 10 mins by LC-MS/MS analysis; assay type: subcellular
# Serine/threonine-protein kinase PLK1, sequence (P53350 whole entry): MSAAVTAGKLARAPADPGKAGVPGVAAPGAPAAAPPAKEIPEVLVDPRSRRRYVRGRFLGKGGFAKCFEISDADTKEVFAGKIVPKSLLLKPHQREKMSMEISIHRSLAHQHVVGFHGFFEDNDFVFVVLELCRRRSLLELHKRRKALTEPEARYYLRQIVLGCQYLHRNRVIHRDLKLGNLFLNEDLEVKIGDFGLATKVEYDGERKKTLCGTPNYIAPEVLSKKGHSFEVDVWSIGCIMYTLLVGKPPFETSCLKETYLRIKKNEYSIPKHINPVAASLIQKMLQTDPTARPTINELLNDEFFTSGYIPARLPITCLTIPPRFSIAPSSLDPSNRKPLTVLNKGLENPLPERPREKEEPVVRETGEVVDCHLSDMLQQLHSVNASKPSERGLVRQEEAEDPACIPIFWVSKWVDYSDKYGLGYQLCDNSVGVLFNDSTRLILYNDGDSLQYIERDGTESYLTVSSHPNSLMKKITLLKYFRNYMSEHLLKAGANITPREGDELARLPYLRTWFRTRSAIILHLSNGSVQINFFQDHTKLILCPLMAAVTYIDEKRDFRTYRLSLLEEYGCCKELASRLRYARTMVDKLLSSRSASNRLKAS
# 5'-AMP-activated protein kinase catalytic subunit alpha-1, sequence (Q13131 whole entry, looked up): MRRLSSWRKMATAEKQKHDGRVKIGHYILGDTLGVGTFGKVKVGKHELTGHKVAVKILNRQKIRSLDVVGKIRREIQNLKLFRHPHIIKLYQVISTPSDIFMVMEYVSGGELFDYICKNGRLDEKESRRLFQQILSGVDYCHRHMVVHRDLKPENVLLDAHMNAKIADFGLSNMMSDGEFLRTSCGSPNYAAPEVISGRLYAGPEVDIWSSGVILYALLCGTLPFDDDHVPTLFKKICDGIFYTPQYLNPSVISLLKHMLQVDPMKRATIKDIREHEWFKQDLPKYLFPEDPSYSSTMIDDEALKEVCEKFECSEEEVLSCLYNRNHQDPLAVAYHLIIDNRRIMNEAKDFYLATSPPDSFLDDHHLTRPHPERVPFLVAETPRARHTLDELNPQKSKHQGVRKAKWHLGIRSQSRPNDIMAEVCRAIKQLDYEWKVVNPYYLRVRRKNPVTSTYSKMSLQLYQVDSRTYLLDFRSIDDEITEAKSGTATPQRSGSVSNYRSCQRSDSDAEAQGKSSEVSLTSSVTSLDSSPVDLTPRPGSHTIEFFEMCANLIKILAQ
# Ribosomal protein S6 kinase alpha-5, sequence (O75582 whole entry, looked up, the tested form may be a part): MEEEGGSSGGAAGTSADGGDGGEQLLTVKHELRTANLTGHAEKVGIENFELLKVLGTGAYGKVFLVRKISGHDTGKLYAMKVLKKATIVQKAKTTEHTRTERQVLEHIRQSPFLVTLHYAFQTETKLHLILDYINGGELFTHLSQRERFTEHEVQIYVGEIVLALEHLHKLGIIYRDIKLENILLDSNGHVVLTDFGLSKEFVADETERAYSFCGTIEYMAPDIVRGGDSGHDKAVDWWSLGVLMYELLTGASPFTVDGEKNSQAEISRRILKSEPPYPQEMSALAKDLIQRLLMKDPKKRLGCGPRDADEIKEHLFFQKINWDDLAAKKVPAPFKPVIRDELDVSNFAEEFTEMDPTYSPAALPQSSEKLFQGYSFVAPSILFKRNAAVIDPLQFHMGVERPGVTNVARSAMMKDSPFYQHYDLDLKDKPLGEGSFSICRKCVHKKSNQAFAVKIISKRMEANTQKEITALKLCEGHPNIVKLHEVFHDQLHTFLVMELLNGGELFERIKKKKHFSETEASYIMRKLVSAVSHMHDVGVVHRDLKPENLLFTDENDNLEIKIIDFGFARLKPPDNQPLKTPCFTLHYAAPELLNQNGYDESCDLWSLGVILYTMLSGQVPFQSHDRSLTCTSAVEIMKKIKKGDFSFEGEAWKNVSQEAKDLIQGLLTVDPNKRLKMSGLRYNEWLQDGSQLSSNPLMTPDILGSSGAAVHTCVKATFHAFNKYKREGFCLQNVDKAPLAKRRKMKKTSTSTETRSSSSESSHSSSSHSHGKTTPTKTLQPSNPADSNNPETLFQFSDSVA
# Eukaryotic elongation factor 2 kinase, sequence (O00418 whole entry, the tested form may be a part): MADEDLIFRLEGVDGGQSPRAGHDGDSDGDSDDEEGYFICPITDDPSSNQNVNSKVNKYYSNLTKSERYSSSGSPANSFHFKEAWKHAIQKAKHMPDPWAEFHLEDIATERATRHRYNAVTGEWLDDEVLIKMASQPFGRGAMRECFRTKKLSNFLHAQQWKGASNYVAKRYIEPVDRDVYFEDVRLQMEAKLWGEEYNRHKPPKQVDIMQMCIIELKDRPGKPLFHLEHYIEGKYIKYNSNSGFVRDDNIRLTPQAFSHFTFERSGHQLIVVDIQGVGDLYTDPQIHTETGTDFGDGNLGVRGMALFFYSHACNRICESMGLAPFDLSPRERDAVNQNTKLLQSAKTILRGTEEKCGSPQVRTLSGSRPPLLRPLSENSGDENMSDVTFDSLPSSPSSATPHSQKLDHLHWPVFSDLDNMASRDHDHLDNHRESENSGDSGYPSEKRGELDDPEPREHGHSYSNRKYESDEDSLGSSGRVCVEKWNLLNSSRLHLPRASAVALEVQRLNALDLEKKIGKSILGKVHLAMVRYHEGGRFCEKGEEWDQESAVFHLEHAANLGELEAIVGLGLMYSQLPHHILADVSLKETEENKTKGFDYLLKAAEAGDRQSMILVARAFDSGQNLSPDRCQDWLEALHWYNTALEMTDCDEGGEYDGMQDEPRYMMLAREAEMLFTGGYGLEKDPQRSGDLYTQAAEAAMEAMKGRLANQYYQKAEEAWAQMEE
# AMPK alpha1/alpha2, sequence (P54646 whole entry, looked up): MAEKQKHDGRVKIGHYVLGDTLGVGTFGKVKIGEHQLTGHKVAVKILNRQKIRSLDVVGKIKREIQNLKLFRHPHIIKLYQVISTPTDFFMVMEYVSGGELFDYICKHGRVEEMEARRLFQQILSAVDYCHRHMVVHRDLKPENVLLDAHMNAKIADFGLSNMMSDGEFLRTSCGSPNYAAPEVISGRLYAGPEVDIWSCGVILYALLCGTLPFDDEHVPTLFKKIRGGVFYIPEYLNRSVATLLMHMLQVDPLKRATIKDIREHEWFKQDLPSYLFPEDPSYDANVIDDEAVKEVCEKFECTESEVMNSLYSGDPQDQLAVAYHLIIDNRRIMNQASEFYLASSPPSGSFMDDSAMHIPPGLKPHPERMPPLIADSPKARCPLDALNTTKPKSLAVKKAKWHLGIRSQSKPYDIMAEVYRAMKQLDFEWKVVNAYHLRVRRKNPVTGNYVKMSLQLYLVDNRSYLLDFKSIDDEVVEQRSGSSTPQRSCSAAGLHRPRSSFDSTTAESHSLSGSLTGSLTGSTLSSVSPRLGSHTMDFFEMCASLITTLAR
# AMPK alpha1/alpha2, sequence (Q13131 whole entry, looked up): as the sequence (Q13131 whole entry, looked up) above
# 5'-AMP-activated protein kinase catalytic subunit alpha-2, sequence (P54646 whole entry, the tested form may be a part): as the sequence (P54646 whole entry, looked up) above
# Ribosomal protein S6 kinase alpha-3, sequence (P51812 whole entry, the tested form may be a part): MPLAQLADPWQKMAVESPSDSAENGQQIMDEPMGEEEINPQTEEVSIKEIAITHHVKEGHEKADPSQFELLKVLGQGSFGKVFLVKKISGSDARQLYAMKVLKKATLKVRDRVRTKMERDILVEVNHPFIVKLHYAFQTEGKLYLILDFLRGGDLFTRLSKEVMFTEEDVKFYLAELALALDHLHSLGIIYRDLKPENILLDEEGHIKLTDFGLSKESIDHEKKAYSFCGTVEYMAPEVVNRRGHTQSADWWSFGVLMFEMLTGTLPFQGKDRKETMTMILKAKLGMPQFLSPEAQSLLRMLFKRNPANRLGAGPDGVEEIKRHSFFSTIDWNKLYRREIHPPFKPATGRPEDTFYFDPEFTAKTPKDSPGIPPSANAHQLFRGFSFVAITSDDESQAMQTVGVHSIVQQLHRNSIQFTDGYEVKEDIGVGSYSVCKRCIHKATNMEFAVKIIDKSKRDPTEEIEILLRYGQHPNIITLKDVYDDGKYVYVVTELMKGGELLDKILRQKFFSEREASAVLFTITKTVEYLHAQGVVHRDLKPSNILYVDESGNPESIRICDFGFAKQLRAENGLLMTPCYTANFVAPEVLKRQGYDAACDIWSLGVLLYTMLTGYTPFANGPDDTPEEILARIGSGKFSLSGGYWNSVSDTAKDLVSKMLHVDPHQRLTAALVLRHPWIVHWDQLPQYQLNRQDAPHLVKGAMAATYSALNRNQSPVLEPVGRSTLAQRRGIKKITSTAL
# Mitogen-activated protein kinase 7 (Mus musculus), sequence (Q9WVS8 whole entry): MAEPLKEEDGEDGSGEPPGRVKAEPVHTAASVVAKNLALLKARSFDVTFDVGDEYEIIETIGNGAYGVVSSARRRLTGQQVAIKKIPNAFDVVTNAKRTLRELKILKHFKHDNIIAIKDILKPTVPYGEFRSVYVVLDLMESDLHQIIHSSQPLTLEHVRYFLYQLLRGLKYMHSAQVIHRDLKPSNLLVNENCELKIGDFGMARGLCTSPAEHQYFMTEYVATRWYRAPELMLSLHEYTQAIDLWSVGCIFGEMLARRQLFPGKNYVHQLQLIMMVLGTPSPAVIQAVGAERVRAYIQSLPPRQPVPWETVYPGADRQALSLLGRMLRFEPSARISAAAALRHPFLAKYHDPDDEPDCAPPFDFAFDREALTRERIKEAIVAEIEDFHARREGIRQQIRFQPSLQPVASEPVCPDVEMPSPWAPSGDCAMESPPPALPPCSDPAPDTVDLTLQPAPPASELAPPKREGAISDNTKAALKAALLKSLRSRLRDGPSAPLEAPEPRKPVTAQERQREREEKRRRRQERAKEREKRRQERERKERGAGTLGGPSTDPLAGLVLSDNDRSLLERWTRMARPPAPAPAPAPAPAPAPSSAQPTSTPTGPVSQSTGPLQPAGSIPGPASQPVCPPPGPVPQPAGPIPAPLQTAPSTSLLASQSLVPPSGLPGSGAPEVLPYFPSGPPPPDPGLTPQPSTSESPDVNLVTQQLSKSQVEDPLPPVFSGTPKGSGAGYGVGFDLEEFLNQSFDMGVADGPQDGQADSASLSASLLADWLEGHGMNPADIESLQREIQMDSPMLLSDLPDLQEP
smiles,measurement,setting,value
CCOc1cc(N2CCC(O)CC2)ccc1Nc1ncc2c(n1)N(C)c1ccccc1C(=O)N2C,IC50,[1],> 50 µM
same,IC50,[2],> 50 µM
same,inhibition,[3],47.7%
same,IC50,[4],> 50 µM
same,IC50,[5],> 50 µM
same,inhibition,[6],-2%
same,inhibition,[7],inactive
same,inhibition,[8],1.8%
same,inhibition,[9],-3%
same,inhibition at 2 µM,[10],-5.2%
same,inhibition at 2 µM,[11],2%
same,inhibition at 2 µM,[12],8.7%
same,inhibition,[13],32%
same,inhibition,[14],10.2%
same,inhibition,[15],15.7%
same,concentration at 192 h,[16],12.8 µM
same,IC50,[17],> 50 µM

# — ChEMBL document CHEMBL5661979, “Pharmacological inhibition of BMK1 suppresses tumor growth through promyelocytic leukemia protein” (Cancer Cell, 2010)
